Assay results taken from ChEMBL document CHEMBL1124344, “5-Piperazinylalkyl-2(3H)-oxazolones with neuroleptic activity” (J Med Chem, 1989).

What was measured:
[1] = Lethal dose in mice (LD50) following i.p. dosing; format: toxicity, organism-based; conditions: mouse, in vivo, ip
Method in brief: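 Acute toxicity tested in mice by the intraperitoneal route. LD50 is the dose killing 50% of treated mice, computed by Finney probit analysis; values are approximate.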

Rattus norvegicus [2] = assay: Activity to evoke catalepsy in rats, by administering perorally at a dose of 50 mg/kg; format: functional; conditions: route oral
Method in brief: (§1)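 Rats fasted overnight and given oral doses in arabic gum suspension (10 mL/kg), 1 h before screening or 1 and 5 h before profile testing. Forelegs placed on a horizontal bar 7 cm high, three times at 5-min intervals. Immobility of at least 15 s counts as catalepsy. ED50 is the dose giving catalepsy in 50% of rats, by probit analysis. Parenthetical entries give the maximal dose and percent activity.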

Mus musculus [3] = assay: Inhibition of amphetamine-induced hypermobility in mice following p.o. administration.; format: functional; conditions: po
Method in brief: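 Compounds were given orally to male mice (gum arabic suspension, 10 mL/kg, fasted) in groups of five. Amphetamine 4 mg/kg ip followed 30 min later. After another 10 min, motility was recorded for 15 min with a photocell actophotometer. ED50, by probit analysis, is the dose giving 50% reduction against controls.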

Rattus norvegicus [4] = assay: Antagonistic activity against apomorphine-induced stereotypy in rats, by administering perorally at a dose of 50 mg/kg; format: functional; conditions: route oral
Method in brief: (§2)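 Male rats fasted overnight and given oral doses in arabic gum suspension (10 mL/kg) 1 h, or 1 and 5 h, before challenge. Apomorphine 3 mg/kg iv, with stereotypy observed 20 min later. ED50 is the dose inhibiting stereotypy in 50% of rats, per Janssen's method. Parenthetical entries give the maximal dose and percent activity.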

Mus musculus [5] = assay: Inhibition of spontaneous motor activity in mice, by administering perorally; format: functional; conditions: po
Method in brief: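 Mice in groups of five were dosed orally with gum arabic suspensions at 10 mL/kg after an overnight fast, with a vehicle control group. Locomotion was counted for 10 min in a photocell activity cage, in at least two groups per dose. ED50, by probit analysis, is the dose giving 50% inhibition against controls.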

Rattus norvegicus [6] = assay: Activity to evoke catalepsy in rats, by administering perorally at a dose of 150 mg/kg; format: functional; conditions: route oral; method in brief: as §1
Rattus norvegicus [7] = assay: Antagonistic activity against apomorphine-induced stereotypy in rats, by administering perorally at a dose of 150 mg/kg; format: functional; conditions: route oral; method in brief: as §2
Rattus norvegicus [8] = assay: Activity to evoke catalepsy in rats, by administering perorally at a dose of 20 mg/kg; format: functional; conditions: route oral, read-out: Inhibition; method in brief: as §1
Mus musculus [9] = assay: Inhibition of spontaneous motor activity in mice, by administering perorally at a dose of 20 mg/kg; format: functional; conditions: route oral
Method in brief: (§3)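 Mice fasted overnight, then dosed orally with compound (weighed as base) suspended in arabic gum, 10 mL/kg, with vehicle controls; 1 h pretreatment for screening tests, 1 or 5 h for others. Groups of five; locomotor activity counted 10 min in photocell activity cage, at least two groups per dose. ED50 = dose giving 50% inhibition versus controls, by probit analysis.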

Rattus norvegicus [10] = assay: Antagonistic activity against apomorphine-induced stereotypy in rats, by administering perorally at a dose of 20 mg/kg; format: functional; conditions: route oral; method in brief: as §2
Mus musculus [11] = assay: Antagonistic activity against amphetamine-induced Hypermobility in mice, by administering perorally at a dose of 20 mg/kg; format: functional; conditions: route oral
Method in brief: (§4)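 Male mice in groups of five, fasted overnight, given oral drug in arabic gum suspension (10 mL/kg) 1 or 5 h ahead. Amphetamine 4 mg/kg ip given 30 min after drug. Ten minutes later locomotion is recorded for 15 min in a photocell actophotometer. ED50 is 50% reduction versus control hypermotility, by probit analysis. Parenthetical entries give the maximal dose and percent activity.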

Rattus norvegicus [12] = assay: Activity to evoke catalepsy in rats, by administering perorally; format: functional; conditions: po; method in brief: as §1
Rattus norvegicus [13] = assay: Antagonistic activity against apomorphine-induced stereotypy in rats, by administering perorally; format: functional; conditions: po; method in brief: as §2
Rattus norvegicus [14] = assay: Activity to evoke catalepsy in rats, by administering perorally at a dose of 70 mg/kg; format: functional; conditions: route oral; method in brief: as §1
Mus musculus [15] = assay: Inhibition of spontaneous motor activity in mice, by administering perorally at a dose of 70 mg/kg; format: functional; conditions: route oral; method in brief: as §3
Mus musculus [16] = assay: Antagonistic activity against amphetamine-induced Hypermobility in mice, by administering perorally at a dose of 70 mg/kg; format: functional; conditions: route oral; method in brief: as §4
Rattus norvegicus [17] = assay: Antagonistic activity against apomorphine-induced stereotypy in rats, by administering perorally at a dose of 100 mg/kg; format: functional; conditions: route oral; method in brief: as §2
Rattus norvegicus [18] = assay: Activity to evoke catalepsy in rats, by administering perorally at a dose of 100 mg/kg; format: functional; conditions: route oral, read-out: Inhibition; method in brief: as §1
Mus musculus [19] = assay: Inhibition of spontaneous motor activity in mice, by administering perorally at a dose of 100 mg/kg; format: functional; conditions: route oral; method in brief: as §3
Mus musculus [20] = assay: Antagonistic activity against amphetamine-induced Hypermobility in mice, by administering perorally at a dose of 100 mg/kg; format: functional; conditions: route oral; method in brief: as §4

COc1cccc(N2CCN(CCc3oc(O)nc3-c3ccc(F)cc3)CC2)c1
LD50 [1]: 500 mg/kg
inhibition in vivo at 50 mg/kg (Rattus norvegicus [2]): 30%
ED50 (Mus musculus [3]): 7.6 mg/kg
inhibition in vivo at 50 mg/kg (Rattus norvegicus [4]): 0%
ED50 (Mus musculus [5]): 10.8 mg/kg

O=C(c1ccccc1)n1c(-c2ccc(F)cc2)c(CCN2CCN(c3ccccc3)CC2)oc1=O
LD50 [1]: 750 mg/kg
inhibition in vivo at 150 mg/kg (Rattus norvegicus [6]): 0%
ED50 (Mus musculus [3]): 9.3 mg/kg
ED50 (Mus musculus [5]): 4 mg/kg
inhibition in vivo at 150 mg/kg (Rattus norvegicus [7]): 40%

Oc1nc(-c2ccc(F)cc2)c(CCN2CCN(c3cc(Cl)c(Cl)cc3Cl)CC2)o1
LD50 [1]: 750 mg/kg
percent of rats showing catalepsy at 20 mg/kg (Rattus norvegicus [8]): 0%
inhibition in vivo at 20 mg/kg (Mus musculus [9]): 0%
inhibition in vivo at 20 mg/kg (Rattus norvegicus [10]): 0%
inhibition in vivo at 20 mg/kg (Mus musculus [11]): 0%

Oc1nc(-c2ccc(F)cc2)c(CCN2CCN(c3cccc(Cl)c3Cl)CC2)o1
LD50 [1]: 90 mg/kg
percent of rats showing catalepsy at 20 mg/kg (Rattus norvegicus [8]): 0%
inhibition in vivo at 20 mg/kg (Rattus norvegicus [10]): 0%
ED50 (Mus musculus [5]): 12.5 mg/kg
inhibition in vivo at 20 mg/kg (Mus musculus [11]): 69%

Oc1nc(-c2ccccc2)c(CCN2CCN(c3ccccc3)CC2)o1
LD50 [1]: > 1000 mg/kg
ED50 (Rattus norvegicus [12]): 63 mg/kg
ED50 (Rattus norvegicus [13]): 200 mg/kg
ED50 (Mus musculus [3]): 51 mg/kg
ED50 (Mus musculus [5]): 60 mg/kg

CC(=O)n1c(-c2ccc(F)cc2)c(CCN2CCN(c3ccccc3)CC2)oc1=O
LD50 [1]: 350 mg/kg
ED50 (Rattus norvegicus [12]): 30.5 mg/kg
ED50 (Rattus norvegicus [13]): 44 mg/kg
ED50 (Mus musculus [3]): 4.7 mg/kg
ED50 (Mus musculus [5]): 2.7 mg/kg

Oc1nc(-c2ccc(Cl)cc2)c(CCN2CCN(c3ccccn3)CC2)o1
LD50 [1]: 375 mg/kg
ED50 (Rattus norvegicus [12]): 47 mg/kg
ED50 (Mus musculus [3]): 14.3 mg/kg
inhibition in vivo at 50 mg/kg (Rattus norvegicus [4]): 0%
ED50 (Mus musculus [5]): 14.1 mg/kg

COc1ccc(-c2nc(O)oc2CCN2CCN(c3ccccc3)CC2)cc1
LD50 [1]: 350 mg/kg
inhibition in vivo at 70 mg/kg (Rattus norvegicus [14]): 0%
inhibition in vivo at 70 mg/kg (Mus musculus [15]): 26%
ED50 (Rattus norvegicus [13]): 47 mg/kg
inhibition in vivo at 70 mg/kg (Mus musculus [16]): 27%

Oc1nc(-c2ccc(F)cc2)c(CCN2CCN(c3cccc(C(F)(F)F)c3)CC2)o1
LD50 [1]: > 1000 mg/kg
ED50 (Mus musculus [3]): 11.6 mg/kg
inhibition in vivo at 100 mg/kg (Rattus norvegicus [17]): 0%
ED50 (Mus musculus [5]): 16.9 mg/kg
percent of rats showing catalepsy at 100 mg/kg (Rattus norvegicus [18]): 0%

COc1ccccc1N1CCN(CCc2oc(=O)n(C(C)=O)c2-c2ccc(F)cc2)CC1
LD50 [1]: 190 mg/kg
ED50 (Rattus norvegicus [12]): 30 mg/kg
ED50 (Rattus norvegicus [13]): 14.5 mg/kg
ED50 (Mus musculus [3]): 3.5 mg/kg
ED50 (Mus musculus [5]): 4.3 mg/kg

Oc1nc(-c2ccc(Cl)cc2)c(CN2CCN(c3ccccc3)CC2)o1
LD50 [1]: > 1000 mg/kg
inhibition in vivo at 100 mg/kg (Rattus norvegicus [17]): 0%
inhibition in vivo at 100 mg/kg (Mus musculus [19]): 15%
percent of rats showing catalepsy at 100 mg/kg (Rattus norvegicus [18]): 0%
inhibition in vivo at 100 mg/kg (Mus musculus [20]): 0%

CC(=O)n1c(-c2ccc(F)cc2)c(CCN2CCN(c3cc(Cl)cc(Cl)c3)CC2)oc1=O
LD50 [1]: 1000 mg/kg
ED50 (Mus musculus [3]): 2.7 mg/kg
inhibition in vivo at 100 mg/kg (Rattus norvegicus [17]): 10%
ED50 (Mus musculus [5]): 4.5 mg/kg
percent of rats showing catalepsy at 100 mg/kg (Rattus norvegicus [18]): 0%

Oc1nc(-c2ccc(F)cc2)c(CCN2CCN(c3cc(Br)cc(Br)c3)CC2)o1
LD50 [1]: 1000 mg/kg
ED50 (Mus musculus [3]): 5.4 mg/kg
inhibition in vivo at 100 mg/kg (Rattus norvegicus [17]): 0%
ED50 (Mus musculus [5]): 15 mg/kg
percent of rats showing catalepsy at 100 mg/kg (Rattus norvegicus [18]): 0%

Cn1c(-c2ccc(F)cc2)c(CCN2CCN(c3ccccc3)CC2)oc1=O
LD50 [1]: 750 mg/kg
ED50 (Rattus norvegicus [13]): 112 mg/kg
ED50 (Mus musculus [3]): 21 mg/kg
ED50 (Mus musculus [5]): 19.5 mg/kg
percent of rats showing catalepsy at 100 mg/kg (Rattus norvegicus [18]): 0%

Oc1nc(-c2ccc(F)cc2)c(CCN2CCN(c3ccc(Cl)c(Cl)c3)CC2)o1
LD50 [1]: 1000 mg/kg
inhibition in vivo at 100 mg/kg (Rattus norvegicus [17]): 0%
inhibition in vivo at 100 mg/kg (Mus musculus [19]): 21%
percent of rats showing catalepsy at 100 mg/kg (Rattus norvegicus [18]): 0%
inhibition in vivo at 100 mg/kg (Mus musculus [20]): 62%

Oc1nc(-c2ccc(F)cc2)c(CCN2CCN(c3ccc(Cl)c(Cl)c3Cl)CC2)o1
LD50 [1]: 750 mg/kg
percent of rats showing catalepsy at 20 mg/kg (Rattus norvegicus [8]): 0%
inhibition in vivo at 20 mg/kg (Mus musculus [9]): 0%
inhibition in vivo at 20 mg/kg (Rattus norvegicus [10]): 0%
inhibition in vivo at 20 mg/kg (Mus musculus [11]): 0%
